Legend:
[1] = system: SH-SY5Y human neuroblastoma cells stably expressing GLuc-SERCaMP; assay: GLuc-SERCaMP assay; format: cell-based; settings: 4 h, read-out: EC50, GLuc-SERCaMP secretion in response to thapsigargin
Sprague-Dawley rats = settings: for Bederson’s neurological score: rat, intracerebroventricular 15 min prior to 60 min MCAo, vs vehicle
[2] = CD-1 mice; value for 686 in brain
[3] = system: C57Bl/6J male mice on high fat diet; assay: Metabolic testing in Diet Induced Obese; settings: DIO mice, 12 mg/kg i.p. daily; for fasting insulin / insulin resistance index (HOMA-IR): vs vehicle
[4] = system: SH-SY5Y-GLuc-SERCaMP cells; assay: SERCaMP assay, acute treatment paradigm; format: cell-based, human; settings: 30 μM compound; 200 nM thapsigargin; measured 8 h after thapsigargin
[5] = system: ER calcium store in SH-SY5Y cells; assay: GCaMPer ER calcium assay; format: cell-based, human; settings: 16 hour pre-treatment; 50 nM thapsigargin, 30 min
[6] = system: UPRE-NLuc reporter in SH-SY5Y cells; assay: UPRE luciferase reporter assay; format: cell-based, human; settings: compound pre-treatment, then 100 nM thapsigargin
[7] = system: BiP, ERdj4, and ASNS mRNA in SH-SY5Y cells; assay: ER stress response transcriptional analysis; format: cell-based, human; settings: 30 μM compounds 16 h prior to 4 h 100 nM thapsigargin
Summary of the method: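 SH-SY5Y cells were plated at 2.5×10^5 cells/500 μl in 24-well plates. Test compound (30 μM) was given 16 h before a 4 h exposure to 100 nM thapsigargin. Total RNA was isolated with on-column DNA digestion, and 0.5 μg was reverse-transcribed with cDNA diluted 1:20. BiP reports the ATF6 arm. Data are 2^-ddCq (n=6) versus thapsigargin only, by one-way ANOVA with Dunnett's test.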

[8] = system: BiP/GRP78 protein levels in SH-SY5Y-SERCaMP cells; assay: BiP immunoblot; format: cell-based, human; settings: 30 μM compounds 16 h prior to 4 h 100 nM thapsigargin
[9] = system: primary human skeletal muscle cells; assay: Human skeletal muscle exodosis assay; format: cell-based; settings: 30-minute pre-treatment; 100 nM thapsigargin, 8 h
Summary of the method: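 Primary human myoblasts are grown in DMEM (4.5 g/L glucose) at 37°C and 5.5% CO2. They are plated at 7.3×10^3 cells/well on 3 mg/ml Matrigel-coated 96-well plates. Medium is sampled 4–8 h after thapsigargin. Secreted GLuc-SERCaMP is read as luminescence 8 h after 100 nM thapsigargin, after injecting 8 μM coelenterazine into 5 μl medium. n=11–12 wells per concentration.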

[10] = system: INS-1 832/13 pTetR TO shWfs1 cells; assay: Wolfram caspase 3/7 assay; format: cell-based, rat; settings: compounds and doxycycline for 48 h
[11] = system: SH-SY5Y-GLuc-SERCaMP cells; assay: Oxygen-glucose deprivation; format: cell-based, human; settings: 16 h hypoxia plus 24 h normoxia; for cell attachment and viability after OGD: drugs added at beginning of OGD
[12] = system: SH-SY5Y cells transfected with GLuc-ERS constructs; assay: GLuc-ERS; format: cell-based, human; settings: 20 μM
Summary of the method: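 SH-SY5Y cells are reverse-transfected with GLuc-ERS reporter constructs: 5 × 10^4 cells are plated onto the transfection complexes in antibiotic-free medium and grown 48 h. OGD is 16 h hypoxia plus 24 h normoxia, with the test compound added at the start of OGD. GLuc is assayed in medium and lysates with coelenterazine. The secretion index is extracellular/intracellular GLuc. n=9–15 wells.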

SH-SY5Y cells = assay: Endogenous SERCaMPs; format: cell-based, human; settings: 20 μM
Summary of the method: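 SH-SY5Y cells were seeded at 5×10^4 cells/well in 96-well plates and given 16 h hypoxia plus 24 h normoxia with test compound (20 μM). At reperfusion, medium was fully exchanged to phenol red-free, serum-free esterase buffer (NaCl, KCl, MgCl2, CaCl2, glucose, 20 mM HEPES), collected 8 h later, and mixed 1:1 with 100 μM fluorescein […] substrate ([…]). Fluorescence (ex 465/em 528) was read after 1 h. n=24 wells; two-way ANOVA.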

[13] = system: SH-SY5Y cells stably expressing a constitutively secreted GLuc (SH-SY5Y-GLuc); assay: SH-SY5Y-GLuc counterscreen; format: cell-based, human; settings: 19 h treatment
Summary of the method: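 The counterscreen used SH-SY5Y cells expressing untagged, constitutively secreted Gaussia luciferase in 1536-well plates. Cells were exposed to test compound for 19 h, and GLuc was read from the medium. The ER-to-Golgi transport blocker brefeldin A (19 h) was titrated on each of eight plates as a control (n=2 per concentration).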

[14] = 16 h hypoxia plus 24 h normoxia

Row | SMILES | Bederson’s neurological score (Sprague-Dawley rats) | SERCaMP release, compound added 30 min pre- to 2 hours post-thapsigargin [4] | SERCaMP release, compound added 4 hours post-thapsigargin [4] | effect on ER calcium (GCaMPer fluorescence) [5] | UPRE-NLuc activation [6] | GLuc-SERCaMP release in primary human skeletal muscle cells [9] | caspase 3/7 activation associated with Wfs1 knockdown [10] | GLuc-SERCaMP secretion after OGD [11] | cell attachment and viability after OGD [11] | also measured
1 | C/C=C(/C)C(=O)O[C@H]1C(C)=C2[C@H]([C@@H]1OC(=O)CCCCCCC)[C@@](C)(OC(C)=O)C[C@H](OC(=O)CCC)[C@@]1(O)[C@H]2OC(=O)[C@@]1(C)O [Thapsigargin] | – | – | – | – | – | – | – | – | – | EC50 [1]: 112 nM
2 | CC(C)C[C@H]1C(=O)N2CCC[C@H]2[C@]2(O)O[C@](NC(=O)[C@@H]3C=C4c5cccc6c5c(c(Br)n6C(=O)C5CC5)C[C@H]4N(C)C3)(C(C)C)C(=O)N12.Cl [analog 686, (6aR,9R)-5-bromo-4-(cyclopropanecarbonyl)-N-((2R,5S,10aS,10bS)-10b-hydroxy-5-isobutyl-2-isopropyl-3,6-dioxooctahydro-8H-oxazolo[3,2-a]pyrrolo[2,1-c]pyrazin-2-yl)-7-methyl-4,6,6a,7,8,9-hexahydroindolo[4,3-fg]quinoline-9-carboxamide, HCl] | significant reduction | – | – | – | – | – | – | – | – | reduction of infarction volume compared with bromocriptine (Sprague-Dawley rats; rat MCAO): more effective than bromocriptine; metabolic conversion to the parent bromocriptine molecule [2]: < 1%
3 | CC(C)C[C@H]1C(=O)N2CCC[C@H]2[C@]2(O)O[C@](NC(=O)[C@@H]3C=C4c5cccc6c5c(c(Br)n6C(=O)NC5CC5)C[C@H]4N(C)C3)(C(C)C)C(=O)N12.Cl [analog 688, (6aR,9R)-5-bromo-N4-cyclopropyl-N9-((2R,5S,10aS,10bS)-10b-hydroxy-5-isobutyl-2-isopropyl-3,6-dioxooctahydro-8H-oxazolo[3,2-a]pyrrolo[2,1-c]pyrazin-2-yl)-7-methyl-6a,7,8,9-tetrahydroindolo[4,3-fg]quinoline-4,9(6H)-dicarboxamide, HCl] | significant reduction | – | – | – | – | – | – | – | – | metabolic conversion to the parent bromocriptine molecule [2]: no detectable conversion; change in body weight following the first week of injections [3]: did not show; cumulative caloric intake and energy expenditure during the three weeks of treatment [3]: did not show; fasting glucose levels at 4 hours [3]: reduced fasting glucose levels; food intake at the end of the second and third week of injections [3]: did not show; fasting insulin [3]: reduced; insulin resistance index (HOMA-IR) [3]: reduced
4 | CC(C)C[C@H]1C(=O)N2CCC[C@H]2[C@]2(O)O[C@](NC(=O)[C@@H]3C=C4c5cccc6[nH]c(Br)c(c56)C[C@H]4N(C)C3)(C(C)C)C(=O)N12 [bromocriptine] | significant reduction | inhibited SERCaMP release | inactive | stabilizing effect on ER calcium | diminished UPRE-NLuc activation | partially attenuated GLuc-SERCaMP release | reduced caspase 3/7 activation | decreased GLuc-SERCaMP secretion | improved cell attachment and viability | BiP mRNA levels [7]: reduced expression of BiP; BiP/GRP78 protein levels [8]: reduced thapsigargin-induced accumulation; thapsigargin-induced release of GLuc-ERS reporter proteins ([12]; 30 min pre-treatment, 200nM thapsigargin 8 h): broadly inhibited thapsigargin-induced release of the reporter proteins; OGD-induced release of GLuc-ERS reporter proteins [12, 14]: broadly reduced the OGD-induced release of the reporter proteins; thapsigargin-induced secretion of PDI, MANF, and carboxylesterases (SH-SY5Y cells; 0.5 h before or 1 h following 200 nM thapsigargin): reduced thapsigargin-induced secretion of all three proteins; OGD-induced release of carboxylesterases (SH-SY5Y cells; [14]): decreased; change in body weight following the first week of injections [3]: significant decrease in body weight; cumulative caloric intake and energy expenditure during the three weeks of treatment [3]: significantly higher; fasting glucose levels at 4 hours [3]: reduced fasting glucose levels; food intake at the end of the second and third week of injections [3]: elevated; glucose excursion AUC in glucose tolerance tests [3]: reduced the glucose excursion AUC; fasting insulin [3]: reduced; insulin resistance index (HOMA-IR) [3]: reduced
5 | C[C@@H]1C[C@@H]([C@H](O)CC2CC(=O)NC(=O)C2)C(=O)[C@@H](C)C1 [cycloheximide] | – | – | – | – | – | – | – | – | – | activity in the SH-SY5Y-GLuc counterscreen [13]: inhibitory activity
6 | O=C1CN(/N=C/c2ccc(-c3ccc([N+](=O)[O-])cc3)o2)C(O)=N1 [dantrolene] | – | inhibited SERCaMP release | inactive | – | inactive | partially attenuated GLuc-SERCaMP release | – | decreased GLuc-SERCaMP secretion | improved cell attachment and viability | –
7 | COc1ccc2c(c1)[C@]13CCCC[C@@H]1[C@H](C2)N(C)CC3 [dextromethorphan] | – | inhibited SERCaMP release | inactive | no effect | diminished UPRE-NLuc activation | partially attenuated GLuc-SERCaMP release | – | – | – | –
8 | COc1ccc([C@@H]2Sc3ccccc3N(CCN(C)C)C(=O)[C@@H]2OC(C)=O)cc1 [diltiazem] | – | inhibited SERCaMP release | inactive | no effect | inactive | partially attenuated GLuc-SERCaMP release | reduced caspase 3/7 activation | decreased GLuc-SERCaMP secretion | improved cell attachment and viability | –
9 | COc1ccc(CCN(C)CCCC(C#N)(c2ccc(OC)c(OC)c2)C(C)C)cc1OC (stereo not drawn) [verapamil] | – | inhibited SERCaMP release | inactive | – | diminished UPRE-NLuc activation | partially attenuated GLuc-SERCaMP release | reduced caspase 3/7 activation | – | – | BiP mRNA levels [7]: reduced expression of BiP
